# Results from publication PMC6392825 (ChemistryOpen, 2019).
# How the values were obtained:
# [1] = Water solubility, shake flask method, 0.1 M phosphate buffer pH 6.8; assay type: physicochemical; details: 37 °C, pH 6.8, aqueous buffer, thermodynamic from solid
# [2] = Chemical antioxidant capacity, FRAP assay
# HepG2 [3] = assay: Cytotoxicity, mitochondrial activity; assay type: cell-based; details: Homo sapiens, HepG2, 72 h, read-out: IC50 MTT
# In short: (§1)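 Seeded at 20000 cells/well in DMEM and grown 24 h at 37 °C, 10% CO2. Medium was then replaced with serum-free medium holding test compound (25 mM DMSO stock) at various concentrations for 72 h, in triplicate; doxorubicin was the positive control. MTT (5 mg/mL stock in PBS) added for 2 h, formazan dissolved in DMSO, A570. IC50 derived from % surviving cells, reported as mean ± SD combined with SRB data.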
# HT‐29 [4] = assay: Cytotoxicity, mitochondrial activity; assay type: cell-based; details: Homo sapiens, HT-29, 72 h, read-out: IC50 MTT
# In short: as §1
# Caco‐2 [5] = assay: Cytotoxicity, mitochondrial activity; assay type: cell-based; details: Homo sapiens, Caco-2, 72 h, read-out: IC50 MTT
# In short: as §1
# EA.hy926 [6] = assay: Cytotoxicity, mitochondrial activity; assay type: cell-based; details: Homo sapiens, EA.hy 926, 72 h, read-out: IC50 MTT
# In short: as §1
# HepG2 [7] = assay: Cell growth inhibition, protein content; assay type: cell-based; details: Homo sapiens, HepG2, 72 h, read-out: IC50 SRB
# In short: (§2)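 Cell lines from ATCC, grown in DMEM+glutamax with 1% NEAA, 1% P/S and 10% FBS at 37 °C, 10% CO2. Seeded at 20000 cells/well for 24 h, then exposed to test compound (25 mM DMSO stock) for three days. Fixed with cold TCA for 1 h at 4 °C, stained 30 min with 0.4% SRB in 1% acetic acid, dissolved in 10 mM Tris, A490. Triplicate; IC50 given as mean ± SD combined with MTT data (n ≥ 3).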
# HT‐29 [8] = assay: Cell growth inhibition, protein content; assay type: cell-based; details: Homo sapiens, HT-29, 72 h, read-out: IC50 SRB
# In short: as §2
# Caco‐2 [9] = assay: Cell growth inhibition, protein content; assay type: cell-based; details: Homo sapiens, Caco-2, 72 h, read-out: IC50 SRB
# In short: as §2
# EA.hy926 [10] = assay: Cell growth inhibition, protein content; assay type: cell-based; details: Homo sapiens, EA.hy 926, 72 h, read-out: IC50 SRB
# In short: as §2
# HepG2 [11] = assay: Intracellular ROS assay; assay type: cell-based; details: for change of intracellular ROS in words: HepG2, vs untreated control, 10 and 1 μM; for activity at 1 µM / activity at 10 µM: Homo sapiens, HepG2, read-out: Intracellular ROS, percentage compared to the untreated control cells (ROS/SRB)
# In short: (§3)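 Cells seeded at 20000/well and grown 24 h at 37 °C, 10% CO2, then treated with test compound at 10 and 1 μM in serum-free medium. NAC and doxorubicin served as controls. After a PBS wash, cells were loaded with 20 μM DCFH-DA for 30 min, washed, and held 1 h in phenol red-free DMEM. Fluorescence read at ex 485/em 535 nm and normalized to SRB in the same well. Reported as % of untreated control, n ≥ 3, two-tailed t-test with unequal variances.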
# HT‐29 [12] = assay: Intracellular ROS assay; assay type: cell-based; details: for change of intracellular ROS in words: HT‐29, vs untreated control, 10 and 1 μM; for activity at 1 µM / activity at 10 µM: Homo sapiens, HT-29, read-out: Intracellular ROS, percentage compared to the untreated control cells (ROS/SRB)
# In short: as §3
# Caco‐2 [13] = assay: Intracellular ROS assay; assay type: cell-based; details: for change of intracellular ROS in words: Caco‐2, vs untreated control, 10 and 1 μM; for activity at 1 µM / activity at 10 µM: Homo sapiens, Caco-2, read-out: Intracellular ROS, percentage compared to the untreated control cells (ROS/SRB)
# In short: as §3
# EA.hy926 [14] = assay: Intracellular ROS assay; assay type: cell-based; details: for activity at 1 µM / activity at 10 µM: Homo sapiens, EA.hy 926, read-out: Intracellular ROS, percentage compared to the untreated control cells (ROS/SRB)
# In short: as §3
SMILES,solubility at 90 min [1] [µM],solubility at 24 h [1] [µM],FRAP (Trolox equivalent per μM) [2] [Trolox equivalent per μM],FRAP (curcumin equivalent per μM) [2],IC50 (HepG2 [3]) [µM],IC50 (HT‐29 [4]) [µM],IC50 (Caco‐2 [5]) [µM],IC50 (EA.hy926 [6]) [µM],IC50 (HepG2 [7]) [µM],IC50 (HT‐29 [8]) [µM],IC50 (Caco‐2 [9]) [µM],IC50 (EA.hy926 [10]) [µM],activity at 1 µM (HepG2 [11]) [%],activity at 10 µM (HepG2 [11]) [%],activity at 1 µM (HT‐29 [12]) [%],activity at 10 µM (HT‐29 [12]) [%],activity at 1 µM (Caco‐2 [13]) [%],activity at 10 µM (Caco‐2 [13]) [%],activity at 1 µM (EA.hy926 [14]) [%],activity at 10 µM (EA.hy926 [14]) [%],also measured
"COc1cc(/C=C/C(=O)/C=C(O)/C=C/c2cccnc2)ccc1O [3 a, (1E,4Z,6E)‐5‐Hydroxy‐1‐(4‐hydroxy‐3‐methoxyphenyl)‐7‐(pyridin‐3‐yl)hepta‐1,4,6‐triene‐3‐one]",8.1 ± 1.6,14.5 ± 1.1,0.42,0.40 curcumin equivalent per μM,14.1 ± 0.3,17.9 ± 0.1,14.6 ± 2,8.5 ± 0.4,16.8 ± 0.9,20.9 ± 0.9,25 ± 1.8,3.8,116 ± 12.8,82.3 ± 1.9,83.2 ± 3.2,89.9 ± 4.3,106 ± 8.4,120 ± 8.7,123 ± 9.5,95.5 ± 5.1,change of intracellular ROS in words (HepG2 [11]): significantly decreased ROS signal; change of intracellular ROS in words (HT‐29 [12]): significantly decreased ROS signal; change of intracellular ROS in words (Caco‐2 [13]): significantly increased ROS production
"COc1cc(/C=C/C(=O)/C=C(O)/C=C/c2ccccn2)ccc1O [3 b, (1E,4Z,6E)‐5‐Hydroxy‐1‐(4‐hydroxy‐3‐methoxyphenyl)‐7‐(pyridin‐2‐yl)hepta‐1,4,6‐triene‐3‐one]",9.9 ± 0.4,11.6 ± 0.6,0.41,0.40 curcumin equivalent per μM,24.6 ± 4.8,34.3 ± 2.7,22.3 ± 0.9,1.1 ± 0.1,20.6 ± 1.4,34.8 ± 1.2,25.8 ± 1.1,3.1,108 ± 6.7,91.9 ± 9.2,80.8 ± 2.5,93.6 ± 3.1,92.7 ± 5.4,99.7 ± 6.2,100 ± 7,127 ± 4.9,–
"COc1cc(/C=C/C(=O)/C=C(O)/C=C/c2ccnc3ccccc23)ccc1O [3 d, (1E,4Z,6E)‐5‐Hydroxy‐1‐(4‐hydroxy‐3‐methoxyphenyl)‐7‐(quinolin‐4‐yl)hepta‐1,4,6‐triene‐3‐one]",3.6 ± 1.1,4.4 ± 1.3,0.20,0.20 curcumin equivalent per μM,44.8 ± 5.5,47 ± 1,46.3 ± 3.7,42.3 ± 1.2,55.4 ± 0.3,47.2 ± 2.2,40.8 ± 1.6,60.2 ± 10.4,90.7 ± 7.4,99.6 ± 11.7,71.3 ± 4.9,96.9 ± 8,94.2 ± 5,108 ± 4.4,95.6 ± 7,132 ± 6.5,–
"COc1cc(/C=C/C(=O)/C=C(O)/C=C/c2cccc3cnccc23)ccc1O [3 e, (1E,4Z,6E)‐5‐Hydroxy‐1‐(4‐hydroxy‐3‐methoxyphenyl)‐7‐(isoquinolin‐5‐yl)hepta‐1,4,6‐triene‐3‐one]",1.1 ± 0.2,1.4 ± 0.2,0.21,0.20 curcumin equivalent per μM,4.7 ± 0.2,1.3 ± 0.5,6.9 ± 0.3,5.2 ± 0.2,7.3 ± 0.3,10.7 ± 1.6,17.7 ± 3,16.2 ± 0.6,103 ± 5.1,96.7 ± 4.3,80.6 ± 4.8,67.6 ± 5.1,92.8 ± 11.9,72.7 ± 5.1,96.3 ± 4.3,120 ± 4.4,change of intracellular ROS in words (Caco‐2 [13]): significantly decreased ROS production
"COc1cc(/C=C/C(=O)/C=C(O)/C=C/c2c[nH]c3ccccc23)ccc1O [3 g, (1E,4Z,6E)‐5‐Hydroxy‐1‐(4‐hydroxy‐3‐methoxyphenyl)‐7‐(1H‐indol‐3‐yl)hepta‐1,4,6‐trien‐3‐one]",7.6 ± 0.9,13.2 ± 0.3,0.44,0.42 curcumin equivalent per μM,19.5 ± 0.6,12.9 ± 0.9,5.8 ± 0.3,19 ± 0.4,13.5 ± 1.1,40.5 ± 4.3,37.9 ± 1.8,45.1 ± 2.6,111 ± 14.5,104 ± 12,85.7 ± 1.3,90.4 ± 5.1,102 ± 11.3,111 ± 3.1,129 ± 9.2,92.7 ± 6.1,–
"O=C(/C=C(O)/C=C/c1cccnc1)/C=C/c1c[nH]c2ccccc12 [3 h, (1E,4Z,6E)‐5‐Hydroxy‐1‐(1H‐indol‐3‐yl)‐7‐(pyridin‐3‐yl)hepta‐1,4,6‐trien‐3‐one]",5.3 ± 0.1,5.4 ± 0.1,0.13,0.12 curcumin equivalent per μM,5 ± 0.3,6.4 ± 0.8,6.7 ± 0.4,6.2 ± 0.3,10.2 ± 0.4,34.6 ± 0.8,10.3 ± 0.1,2.9 ± 0.1,115 ± 4.5,112 ± 4.9,82.3 ± 1.5,95.6 ± 4.2,111 ± 3.2,128 ± 8.2,97.9 ± 9.8,107 ± 5.3,change of intracellular ROS in words (HepG2 [11]): significantly increased ROS production
"O=C1O[C@H]([C@@H](O)CO)C(O)=C1O [Ascorbic acid, ascorbic acid, reference compound]",–,–,0.60,0.57 curcumin equivalent per μM,–,–,–,–,–,–,–,–,–,–,–,–,–,–,–,–,–
"CC(=O)N[C@@H](CS)C(=O)O [NAC, N‐acetyl‐L‐cysteine, reference compound]",–,–,–,–,–,–,–,–,–,–,–,–,77.1 ± 7.8,63.1 ± 4.3,82.7 ± 3.4,75.3 ± 3.3,83.7 ± 6.2,83.5 ± 5.1,84.2 ± 4.8,76.6 ± 8.3,"change of intracellular ROS in words (HepG2 [11]): significant decrease in ROS generation; change of intracellular ROS in words (HT‐29 [12]): significant decrease in ROS generation; change of intracellular ROS in words (Caco‐2 [13]): significant decrease in ROS generation; change of intracellular ROS in words (EA.hy926 [14]; EA.hy926, vs untreated control, 10 and 1 μM): significant decrease in ROS generation"
"Cc1c(C)c2c(c(C)c1O)CCC(C)(C(=O)O)O2 (stereo not shown) [Trolox, reference compound]",–,–,–,1.00 curcumin equivalent per μM,–,–,–,–,–,–,–,–,–,–,–,–,–,–,–,–,–
"Cc1c(C)c2c(c(C)c1O)CC[C@@](C)(CCC[C@H](C)CCC[C@H](C)CCCC(C)C)O2 [α‐Tocopherol, α‐tocopherol, reference compound]",–,–,0.70,0.68 curcumin equivalent per μM,–,–,–,–,–,–,–,–,–,–,–,–,–,–,–,–,–
